PRMT1 inh: PRMT1 (human) inhibition, primary screen; Q99873; recombinant PRMT1, activity-based probe fluorescence polarization; inhibition, % at 2.79 µM; hit rate 1.3% among 370,000; AID 652257;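 active means inhibition above about 21% made by adding two undisclosed values, limit read from the data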
GSTO1 counter: GSTO1 inhibition, counter-screen for RBBP9 inhibitors. inhibition, % at 5.96 µM. recombinant GSTO1, activity-based probe fluorescence polarization. P78417. hit rate 1.1% among 300,000;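 active means inhibition above the campaign mean inhibition plus 3 SD, cut at about 35% in these data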
Apaf-1 inh: human Apaf-1 inhibition | O14727 | reconstituted apoptosome caspase-3 activity, DEVD-Rh110 fluorescence | inhibition, % at 20 µM | hit rate 0.71% among 330,000 | AID 489030; active means inhibition of at least 40% at 20 µM
Target sequence (O14727 whole entry, looked up): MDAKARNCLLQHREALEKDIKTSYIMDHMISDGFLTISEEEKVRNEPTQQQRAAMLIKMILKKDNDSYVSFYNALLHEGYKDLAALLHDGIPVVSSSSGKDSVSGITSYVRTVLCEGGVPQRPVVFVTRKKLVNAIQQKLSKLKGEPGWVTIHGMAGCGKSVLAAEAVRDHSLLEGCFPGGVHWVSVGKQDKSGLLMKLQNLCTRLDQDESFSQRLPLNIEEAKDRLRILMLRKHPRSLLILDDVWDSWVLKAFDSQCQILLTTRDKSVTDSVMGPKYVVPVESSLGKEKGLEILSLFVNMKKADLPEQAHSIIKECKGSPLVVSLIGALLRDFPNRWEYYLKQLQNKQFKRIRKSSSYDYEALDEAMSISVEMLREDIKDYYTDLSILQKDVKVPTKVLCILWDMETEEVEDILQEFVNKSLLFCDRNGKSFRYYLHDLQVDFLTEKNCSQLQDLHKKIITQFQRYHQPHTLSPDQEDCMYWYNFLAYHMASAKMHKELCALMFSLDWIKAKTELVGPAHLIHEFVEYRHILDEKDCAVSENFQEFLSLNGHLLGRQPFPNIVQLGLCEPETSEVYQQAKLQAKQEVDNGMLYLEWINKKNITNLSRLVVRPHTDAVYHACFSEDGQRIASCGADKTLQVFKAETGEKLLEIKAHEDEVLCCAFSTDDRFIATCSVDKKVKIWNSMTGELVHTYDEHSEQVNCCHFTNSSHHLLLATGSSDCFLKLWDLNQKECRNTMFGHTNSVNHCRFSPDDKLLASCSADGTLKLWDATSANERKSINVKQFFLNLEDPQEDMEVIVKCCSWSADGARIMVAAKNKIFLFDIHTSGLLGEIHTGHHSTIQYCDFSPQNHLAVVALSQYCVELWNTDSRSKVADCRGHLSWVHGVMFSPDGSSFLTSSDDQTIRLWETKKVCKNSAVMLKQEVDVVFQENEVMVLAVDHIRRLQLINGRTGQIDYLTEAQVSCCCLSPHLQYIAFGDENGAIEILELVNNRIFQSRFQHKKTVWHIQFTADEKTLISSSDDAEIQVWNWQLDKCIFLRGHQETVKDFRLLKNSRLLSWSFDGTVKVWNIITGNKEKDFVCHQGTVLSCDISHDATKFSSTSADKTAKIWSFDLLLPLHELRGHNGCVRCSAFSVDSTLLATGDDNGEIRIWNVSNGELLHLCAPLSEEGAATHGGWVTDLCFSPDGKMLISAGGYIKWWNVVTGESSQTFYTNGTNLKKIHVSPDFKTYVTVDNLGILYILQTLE
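detection = Rh110 fluorescence intensity | test system = biochemical Apaf-1 apoptosome reconstitution | also added = cytochrome c and DEVD-Rh110 substrate | schedule = 30 min plus 50 min, RT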
TDP2 inh: TDP2 (human) inhibition, absorbance primary screen; O95551; recombinant TDP2, T5PNP hydrolysis, p-nitrophenol absorbance 415 nm; inhibition, % at 12.8 µM; hit rate 0.34% among 370,000; AID 720702;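 active means inhibition above the mean of all tested compounds plus 3 SD, set per campaign, cut at about 25% in these data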
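Test system: human TDP2 enzyme; Input: 120 nM TDP2 per well; Buffer or medium: Mg2+-containing Tris-HCl buffer, pH 7.5; Reagent: 5 mM T5PNP; Dosing: 12.8 µM single point, 1% DMSO; Incubation: reaction 2 h, 37 °C; Detection: p-Nitrophenol epi absorbance; Read-out: % inhibition relative to enzyme-containing and enzyme-free wells; Replicates: single well per compound.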
PAD4 inh: PAD4 (human) enzyme inhibition; Q9UM07; recombinant PAD4, RCA probe fluorescence polarization; inhibition, % at 6.36 µM; hit rate 0.41% among 330,000;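 active means percent inhibition above a cutoff equal to the mean of all tested compounds plus 3 SD, cut at about 15% in these data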
Apaf-1 inh conf: Apaf-1 inhibition, single-dose confirmed; shares compounds with Apaf-1 inh; reconstituted apoptosome, caspase-3 DEVD-Rh110 fluorescence; inhibition, % at 20 µM; hit rate 25% among 1,800;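 active means mean inhibition of at least 40% at 20 µM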
Rh110 interf inh: counter-screen for Apaf-1 inhibitors: fluorescence interference. shares compounds with Apaf-1 inh. Rh110 fluorescence interference, quenched caspase reaction. activation (fluorescence interference), % at 20 µM. 1,800 tested, under 10 active. AID 504615;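 active means signal rise of 40% or more at 20 µM, treated as a fluorescence artifact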
Apaf1 inh interf: shows fluorescence interference in the Apaf-1 inhibitor assay format | 460 tested, under 10 active | fluorescence interference counterscreen, Apaf-1 assay format | IC50, µM | AID 588538 | shares compounds with Apaf-1 inh; call rule not given here
Numbers stand for hits. Most compounds without a hit are left out; they make up all but 2.6% or so of the library.

Cc1ccc(S(=O)(=O)N(C)C)cc1NC(=S)Nc1cccc2ccccc12 was read as PRMT1 inh inactive, GSTO1 counter inactive, Apaf-1 inh 93, TDP2 inh inactive, PAD4 inh inactive, Apaf-1 inh conf inactive and Rh110 interf inh inactive.
For Clc1cccc(C2Nc3cccc4cccc(c34)N2)c1 the results were PRMT1 inh inactive, GSTO1 counter inactive, Apaf-1 inh inactive, TDP2 inh inactive and PAD4 inh inactive.
Screening CCN(CC)S(=O)(=O)c1cccc(NC(=O)COC(=O)/C=C/c2ccco2)c1 returned PRMT1 inh inactive, GSTO1 counter inactive, Apaf-1 inh inactive, TDP2 inh inactive and PAD4 inh inactive.
For NC1(C#Cc2ccc3c(=O)c4ccccc4sc3c2)CCCCC1 the results were PRMT1 inh inactive, Apaf-1 inh 60.1, TDP2 inh inactive, PAD4 inh inactive, Apaf-1 inh conf inactive and Rh110 interf inh inactive.
Screening N#Cc1ccsc1NC(=O)c1ccc(Cl)c([N+](=O)[O-])c1 returned PRMT1 inh inactive, GSTO1 counter inactive, Apaf-1 inh 48, TDP2 inh inactive, PAD4 inh inactive, Apaf-1 inh conf inactive and Rh110 interf inh inactive.
`C#CCOCCOCCOCCNc1nc(N2CCOCC2)nc(N2CCN(C(=O)CCCCCCCCCCNC(=O)[C@H]([C@@H](C)CC)n3cc(CCCCN=C(N)N)nn3)CC2)n1` gave PRMT1 inh inactive, GSTO1 counter inactive, Apaf-1 inh 60, TDP2 inh inactive, PAD4 inh inactive, Apaf-1 inh conf inactive and Rh110 interf inh inactive.
COC(=O)C1CN(Cc2cn(Cc3ccc(Cl)cc3)nn2)CCS(=O)(=O)N1Cc1ccc(F)cc1 (centres undefined) was read as PRMT1 inh inactive and TDP2 inh inactive.
Screening CCN(CC(=O)Nc1ccccc1C(F)(F)F)C(=O)c1ccccc1SCC(=O)N1CCCC1 returned PRMT1 inh inactive, GSTO1 counter inactive, Apaf-1 inh 43, TDP2 inh inactive, PAD4 inh inactive, Apaf-1 inh conf inactive and Rh110 interf inh inactive.
Screening CCCCn1nnnc1C1(C)CCC(=O)N1CC(F)(F)F (centres undefined) returned PRMT1 inh inactive and TDP2 inh inactive.
Screening CN(Cc1ccc(F)cc1)C(=O)CNC(=O)c1cccs1 returned PRMT1 inh inactive, Apaf-1 inh 56, TDP2 inh inactive, PAD4 inh inactive, Apaf-1 inh conf 41, Rh110 interf inh inactive and Apaf1 inh interf inactive.
CN(C)C(=O)C[C@H]1CC[C@H]2[C@H](COc3ccc(NC(=O)C4CC4)cc3C(=O)N2C)O1 was read as PRMT1 inh inactive and TDP2 inh inactive.
Screening CC1(C)OC(C)(C)/C(=C/Nc2ccc(O)cc2)C1=O returned PRMT1 inh inactive, GSTO1 counter inactive, Apaf-1 inh 48.1, TDP2 inh inactive, PAD4 inh inactive, Apaf-1 inh conf inactive and Rh110 interf inh inactive.
For CCOc1ccc(NC(=O)CC2Nc3ccccc3NC2=O)cc1 (centres undefined) the results were PRMT1 inh inactive, GSTO1 counter inactive, Apaf-1 inh inactive, TDP2 inh inactive and PAD4 inh inactive.
Screening CN(C)CCCN(C(=O)CCc1ccccc1)c1nc2ccc(Cl)cc2s1 returned PRMT1 inh inactive, GSTO1 counter inactive, Apaf-1 inh 44, TDP2 inh inactive, PAD4 inh inactive, Apaf-1 inh conf inactive and Rh110 interf inh inactive.
`COC(=O)[C@H](CC(C)C)N(Cc1cn(CC2CCCCC2)nn1)S(=O)(=O)c1ccccc1Br` gave PRMT1 inh inactive and TDP2 inh inactive.
CN1CCc2c(sc(NC(=O)c3ccc4ccccc4c3)c2C(N)=O)C1 was read as GSTO1 counter inactive, Apaf-1 inh inactive and PAD4 inh inactive.
Screening Cc1cccc(NC(=O)C2CCN(c3ncccn3)CC2)c1C returned PRMT1 inh inactive and TDP2 inh inactive.
For O=C1c2cc(F)ccc2-n2c1nc1ccccc1c2=O the results were PRMT1 inh inactive, GSTO1 counter 35.3, Apaf-1 inh 62.6, TDP2 inh inactive, PAD4 inh inactive, Apaf-1 inh conf 51.8, Rh110 interf inh inactive and Apaf1 inh interf inactive.
Screening O=Cc1ccc(O)c(O)c1 returned PRMT1 inh inactive, GSTO1 counter inactive, Apaf-1 inh inactive, TDP2 inh inactive and PAD4 inh inactive.
`CN1CCC(N[C@@H](Cc2ccccc2)C(=O)NCC(c2ccccc2)c2ccccc2)(C(=O)NC2CCCCC2)CC1` gave PRMT1 inh inactive and TDP2 inh inactive.
For CCC[C@@H](CN1CCC[C@H]1CN1C(N)=NC[C@@H]1Cc1ccccc1)N1C[C@@H]([C@H](C)CC)N(CCc2ccc(Cl)c(Cl)c2)C1=N the results were Apaf-1 inh 67, PAD4 inh inactive, Apaf-1 inh conf inactive and Rh110 interf inh inactive.
Cc1ccc(CC#N)c(-c2c(CC#N)ccc(C)c2C)c1C was read as PRMT1 inh inactive and TDP2 inh inactive.
Screening COc1ccc(CN2C(=O)N3Cc4ccccc4C3CS2(=O)=O)cc1 (centres undefined) returned PRMT1 inh inactive and TDP2 inh inactive.
Cc1cccc(C)c1-n1nnnc1C1(C)Cn2nccc2C(=O)N1Cc1ccc(F)cc1 (centres undefined) was read as PRMT1 inh inactive and TDP2 inh inactive.
CC[C@H](C)Cc1cn([C@@H](CCCN=C(NC(=O)OC(C)(C)C)NC(=O)OC(C)(C)C)C(=O)NCCCCCCCCCCC(=O)N2CCN(C(=O)OC(C)(C)C)CC2)nn1 was read as GSTO1 counter inactive, Apaf-1 inh 57, PAD4 inh inactive, Apaf-1 inh conf inactive and Rh110 interf inh inactive.
For CC(C)CNc1ccc2c(c1)OC[C@H](C)NS2(=O)=O the results were PRMT1 inh inactive and TDP2 inh inactive.
For CN(C)c1ccc(NC(=O)CSc2nnc(-c3ccco3)c(-c3ccco3)n2)cc1 the results were PRMT1 inh inactive, GSTO1 counter inactive, Apaf-1 inh inactive, TDP2 inh inactive and PAD4 inh inactive.

Screens from PubChem BioAssay.
